ChEMBL document CHEMBL2406932, “Heteroaromatic and aniline derivatives of piperidines as potent ligands for vesicular acetylcholine transporter” (J Med Chem, 2013)

How the values were obtained:
[1] = test system: Muscle tissue; assay: Biodistribution in Sprague-Dawley rat muscle at 350 uCi, iv after 30 mins; type: ADME, organism-based; conditions: in vivo, 0.5 h
[2] = test system: Brain; assay: Biodistribution in Sprague-Dawley rat brain at 350 uCi, iv after 5 mins; type: ADME, organism-based; conditions: in vivo
[3] = test system: Striatum; assay: Biodistribution in Sprague-Dawley rat striatum at 350 uCi, iv after 30 mins; type: ADME, organism-based; conditions: in vivo, 0.5 h
[4] = test system: Brain; assay: (§1) Biodistribution in Sprague-Dawley rat brain at 350 uCi, iv after 30 mins; type: ADME, organism-based; conditions: in vivo, 0.5 h
[5] = test system: Lung; assay: Biodistribution in Sprague-Dawley rat lung at 350 uCi, iv after 5 mins; type: ADME, organism-based; conditions: in vivo
[6] = test system: Hippocampus; assay: Biodistribution in Sprague-Dawley rat hippocampus at 350 uCi, iv after 30 mins in presence of cyclosporin A; type: ADME, organism-based; conditions: in vivo, 0.5 h
[7] = molecular target: T1, Vesicular acetylcholine transporter (Homo sapiens, UniProt Q16572); assay: Displacement of (-)-[3H]vesamicol from human VAChT expressed in rat PC12 cell membrane after 20 hrs; type: cell membranes, PC-12
T1 sequence (Q16572 whole entry): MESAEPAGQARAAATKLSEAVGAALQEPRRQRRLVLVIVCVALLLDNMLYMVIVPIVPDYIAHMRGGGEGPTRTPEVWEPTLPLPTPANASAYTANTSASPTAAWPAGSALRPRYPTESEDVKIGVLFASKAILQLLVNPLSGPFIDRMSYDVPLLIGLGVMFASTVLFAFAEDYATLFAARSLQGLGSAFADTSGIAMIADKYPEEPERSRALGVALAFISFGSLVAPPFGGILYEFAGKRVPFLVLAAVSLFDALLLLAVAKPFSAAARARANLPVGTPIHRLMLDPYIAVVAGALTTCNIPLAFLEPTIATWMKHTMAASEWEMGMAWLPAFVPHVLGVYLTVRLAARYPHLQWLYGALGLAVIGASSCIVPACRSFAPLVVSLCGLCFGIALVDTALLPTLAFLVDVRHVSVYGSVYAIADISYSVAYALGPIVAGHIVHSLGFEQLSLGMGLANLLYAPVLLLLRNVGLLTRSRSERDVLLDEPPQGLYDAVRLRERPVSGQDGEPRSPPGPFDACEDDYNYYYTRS

[8] = test system: Muscle tissue; assay: Biodistribution in Sprague-Dawley rat muscle at 350 uCi, iv after 5 mins; type: ADME, organism-based; conditions: in vivo
[9] = test system: Muscle tissue; assay: Biodistribution in Sprague-Dawley rat muscle at 350 uCi, iv after 30 mins in presence of cyclosporin A; type: ADME, organism-based; conditions: in vivo, 0.5 h
[10] = test system: Liver; assay: Biodistribution in Sprague-Dawley rat liver at 350 uCi, iv after 30 mins; type: ADME, organism-based; conditions: in vivo, 0.5 h
[11] = Biodistribution in cynomolgus monkey striatum at 5 to 7 mCi, iv after 10 mins by microPET analysis; type: ADME, organism-based, Macaca fascicularis; conditions: in vivo
Outline: (§2)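 Male cynomolgus monkeys (4–6 kg) were fasted 12 h, induced with ketamine (10 mg/kg) and glycopyrrolate (0.13 mg/kg) i.m., intubated and kept on 0.75–2.0% isoflurane. After attenuation-correction transmission scans, 5–7 mCi of tracer was given via venous catheter and a 100 min dynamic microPET scan was acquired. MRI-coregistered regions of interest yielded time-activity curves; n = 3.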

[12] = test system: Brain; assay: Ratio of drug uptake in Sprague-Dawley rat brain in absence of cyclosporin A to drug uptake in Sprague-Dawley rat brain in presence of cyclosporin A; type: ADME, tissue-based; conditions: in vivo
Outline: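 Cyclosporine A (Sandimmune diluted 1:1 with saline) was given i.v. at 25 mg/kg 30 min before the radioligand. Rats were euthanized 30 min after tracer injection. Groups were compared with controls by Student t test (n=4).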

[13] = test system: Spleen; assay: Biodistribution in Sprague-Dawley rat spleen at 350 uCi, iv after 30 mins in the presence of cyclosporin A; type: ADME, organism-based; conditions: in vivo, 0.5 h
[14] = test system: Heart; assay: Biodistribution in Sprague-Dawley rat heart at 350 uCi, iv after 30 mins in presence of cyclosporin A; type: ADME, organism-based; conditions: in vivo, 0.5 h
[15] = test system: Brain; assay: as §1; type: ADME, organism-based; conditions: in vivo, 0.5 h; remark: listed apart in the source
[16] = test system: Brain; assay: Biodistribution in Sprague-Dawley rat brain at 350 uCi, iv after 30 mins in the presence of cyclosporin A; type: ADME, organism-based; conditions: in vivo, 0.5 h
[17] = molecular target: Sigma non-opioid intracellular receptor 1 (Cavia porcellus, UniProt Q60492); assay: Displacement of (+)- [3H]pentazocine from sigma 1 receptor expressed in guinea pig brain membrane homogenates by scintillation counting analysis; type: cell membranes
Sigma non-opioid intracellular receptor 1, sequence (Q60492 whole entry): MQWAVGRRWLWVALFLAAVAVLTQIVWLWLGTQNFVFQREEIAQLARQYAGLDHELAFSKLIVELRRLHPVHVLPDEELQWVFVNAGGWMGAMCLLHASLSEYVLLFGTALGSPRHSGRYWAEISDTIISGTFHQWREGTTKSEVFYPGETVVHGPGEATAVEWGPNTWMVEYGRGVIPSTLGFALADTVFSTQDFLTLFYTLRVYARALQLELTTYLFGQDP

[18] = test system: Lung; assay: Biodistribution in Sprague-Dawley rat lung at 350 uCi, iv after 30 mins in presence of cyclosporin A; type: ADME, organism-based; conditions: in vivo, 0.5 h
[19] = test system: Hippocampus; assay: Biodistribution in Sprague-Dawley rat hippocampus at 350 uCi, iv after 30 mins; type: ADME, organism-based; conditions: in vivo, 0.5 h
[20] = test system: Spleen; assay: Biodistribution in Sprague-Dawley rat spleen at 350 uCi, iv after 5 mins; type: ADME, organism-based; conditions: in vivo
[21] = test system: Lung; assay: Biodistribution in Sprague-Dawley rat lung at 350 uCi, iv after 30 mins; type: ADME, organism-based; conditions: in vivo, 0.5 h
[22] = test system: Rattus norvegicus; assay: Biodistribution in Sprague-Dawley rat fat at 350 uCi, iv after 5 mins; type: ADME, organism-based, Adipose tissue; conditions: in vivo
[23] = Biodistribution in cynomolgus monkey striatum at 5 to 7 mCi, iv up to 100 mins by microPET analysis; type: ADME, organism-based, Macaca fascicularis; conditions: in vivo; outline: as §2
[24] = test system: Rattus norvegicus; assay: Biodistribution in Sprague-Dawley rat brain stem at 350 uCi, iv after 30 mins in presence of cyclosporin A; type: ADME, organism-based; conditions: in vivo, 0.5 h
[25] = test system: Pancreas; assay: Biodistribution in Sprague-Dawley rat pancreas at 350 uCi, iv after 5 mins; type: ADME, organism-based; conditions: in vivo

[11CH3]Nc1ccc(C(=O)C2CCN([C@H]3Cc4ccccc4C[C@@H]3O)CC2)cc1
Drug uptake [1]: Active
Drug uptake [2]: 0.57 % ID/g
Drug uptake [3]: 0.593 % ID/g
Drug uptake [4]: Active
Drug uptake [5]: 1.77 % ID/g
Drug uptake [6]: 0.562 % ID/g
Ki [7]: 0.00078 µM
Drug uptake [8]: 0.22 % ID/g
Drug uptake [9]: Active
Drug uptake [10]: 2.44 % ID/g
Drug uptake [11]: Active
Ratio [12]: 2.2
Drug uptake [13]: Active
Drug uptake [14]: Active
Drug uptake [15]: 0.272 % ID/g
Drug uptake [16]: Active
Ki [17]: 0.992 µM
Drug uptake [18]: Active
Drug uptake [19]: 0.265 % ID/g
Drug uptake [20]: 1.19 % ID/g
Drug uptake [21]: Active
Drug uptake [22]: 0.18 % ID/g
Drug uptake [23]: Active
Drug uptake [24]: 0.577 % ID/g
Drug uptake [25]: 0.89 % ID/g
